Data as given in ChEMBL document CHEMBL3421606, “Organoselenocyanates and symmetrical diselenides redox modulators: Design, synthesis and biological evaluation” (Eur J Med Chem, 2015).

Key:
[1] = Antioxidant activity assessed as bleomycin-Fe2+-induced DNA degradation after 1 hr by spectrophotometry; assay type: physicochemical
Summary of the method: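 Mix of calf thymus DNA 0.5 mg/ml, bleomycin sulfate 0.05 mg/ml, MgCl2 5 mM, FeCl3 and test compound 2 mM, held 1 h at 37 °C. Stopped with EDTA, then 1% TBA and 25% HCl added, heated 80 °C 30 min. Cooled and centrifuged; TBA-reactive substances read at 532 nm as MDA equivalents. Ascorbic acid as reference. Means of 3 replicates.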

[2] = Antioxidant activity assessed as DPPH free radical scavenging activity after 30 mins by spectrophotometry; assay type: physicochemical; details: 0.5 h
Summary of the method: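 Compounds in methanol at 1 mg/ml. 200 µL added to 0.4 ml of 0.1 mM DPPH in methanol. Kept 30 min in the dark, then absorbance read at 517 nm against a blank (methanol, no DPPH). Scavenging % = (A blank − A sample)/A blank x 100. Ascorbic acid and ebselen served as reference antioxidants.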

HepG2 = assay: Cytotoxicity against human HepG2 cells after 48 hrs by MTT assay; assay type: functional, cell-based
Summary of the method: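 HepG2 grown in DMEM with 10% calf serum at 37 °C. Seeded at 50,000 cells/mL, grown 2 days, then serial compound dilutions added for 48 h at 37 °C, 10% CO2. MTT at 0.5 mg/mL final for 2 h; formazan dissolved in DMSO and read at 590 nm. IC50 = concentration giving 50% of untreated-control absorbance, from dose-response curves, mean of two parallel experiments. 5-FU as reference.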

[3] = Antioxidant activity assessed as glutathione peroxidase like activity after 3 mins by spectrophotometry; assay type: physicochemical; details: 0.05 h
Summary of the method: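 NADPH-glutathione reductase coupled assay in 50 mM phosphate buffer with 0.1% Triton X-100, plus glutathione, glutathione reductase and NADPH. Compound at 41 µM; reaction started with 0.8 mM H2O2. A340 recorded over 3 min to give ΔA/min, background-corrected for H2O2+GSH and for compound colour. Ebselen 41 µM as reference.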

Staphylococcus aureus [4] = assay: Antimicrobial activity against Staphylococcus aureus assessed as diameter of inhibition zone after 2 days by agar diffusion assay; assay type: functional
Summary of the method: (§1)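 Agar well/disc diffusion. 100 µL of suspension, 1x10^8 CFU/mL bacteria on nutrient agar or 1x10^4 spores/mL C. albicans on potato dextrose agar. 6 mm paper discs soaked with 20 µl of 1 mg/ml compound (20 µg per disc), incubated at 30°C. Inhibition zone diameter (mm) read after 1 and 2 days. Ampicillin (bacteria) and clotrimazole (fungus) controls at the same concentration.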

Staphylococcus aureus [5] = assay: Antimicrobial activity against Staphylococcus aureus assessed as diameter of inhibition zone after 2 days by agar diffusion assay relative to ampicillin; assay type: functional; set-up: concentration or dose not given beside the values
Summary of the method: (§2)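 Agar diffusion with 6 mm discs carrying 20 µL of 1 mg/ml compound on nutrient agar seeded with 1x10^8 CFU/mL bacteria, incubated at 30°C. Ampicillin run the same way at the same concentration. % activity index = inhibition zone of compound / inhibition zone of ampicillin x 100.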

Candida albicans = assay: Antimicrobial activity against Candida albicans assessed as diameter of inhibition zone after 1 day by agar diffusion assay; assay type: functional; summary of the method: as §1
Escherichia coli [6] = assay: Antimicrobial activity against Escherichia coli assessed as diameter of inhibition zone after 2 days by agar diffusion assay; assay type: functional; summary of the method: as §1
Escherichia coli [7] = assay: Antimicrobial activity against Escherichia coli assessed as diameter of inhibition zone after 2 days by agar diffusion assay relative to ampicillin; assay type: functional; summary of the method: as §2
[8] = Homo sapiens, HepG2, 48 h, read-out: IC50

Structure (SMILES)	OD [1]	Activity [2]	IC50 (HepG2; [8])	Activity [3]	diameter of the inhibition zone (DIZ) (Staphylococcus aureus [4])	IC50 (HepG2; hepg2)	Activity_index (Staphylococcus aureus [5])	diameter of the inhibition zone (DIZ) (Candida albicans)	diameter of the inhibition zone (DIZ) (Escherichia coli [6])	Activity_index (Escherichia coli [7])
N#C[Se]c1ccc(-n2[se]c3ccccc3c2=O)cc1	0.09	Active	64 µM	Not Active						
CC(C)C(C(=O)NC(C)(C)C)N(CCc1c[nH]c2ccccc12)C(=O)c1ccccc1[Se][Se]c1ccccc1C(=O)N(CCc1c[nH]c2ccccc12)C(C(=O)NC(C)(C)C)C(C)C (stereo not drawn)	0.07	Not Active	45 µM	Active						
Cc1ccc(C(C(=O)NC(C)(C)C)N(CCc2c[nH]c3ccccc23)C(=O)c2ccccc2[Se][Se]c2ccccc2C(=O)N(CCc2c[nH]c3ccccc23)C(C(=O)NC(C)(C)C)c2ccc(C)cc2)cc1 (stereo not drawn)	0.073	Not Active		Active	12 mm	Not Active	55%			
CC(C)C(C(=O)NC(C)(C)C)N(Cc1ccccc1)C(=O)c1ccccc1[Se][Se]c1ccccc1C(=O)N(Cc1ccccc1)C(C(=O)NC(C)(C)C)C(C)C (stereo not drawn)	0.073	Not Active		Active		Not Active				
N#C[Se]c1ccc(NC(=O)/C=C\C(=O)O)cc1	0.051	Active	5 µM		16 mm		73%	27 mm		
N#C[Se]c1ccc(N2C(=O)C=CC2=O)cc1	0.082	Not Active	0.6 µM	Active						
N#C[Se]c1ccc(NC(=O)CCC(=O)O)cc1	0.053	Active			15 mm	Not Active	68%			
N#C[Se]c1ccc(N2C(=O)CCC2=O)cc1	0.065	Not Active			21 mm	Not Active	95%	28 mm		
N#C[Se]c1ccc(NC(=O)CCCC(=O)O)cc1	0.068	Not Active	7 µM	Active	20 mm		91%			
N#C[Se]c1ccc(N2C(=O)CCCC2=O)cc1	0.078	Not Active	47 µM	Active						
O=C(O)/C=C\C(=O)Nc1ccc([Se][Se]c2ccc(NC(=O)/C=C\C(=O)O)cc2)cc1	0.089	Active	3 µM	Active	21 mm		95%			
O=C1C=CC(=O)N1c1ccc([Se][Se]c2ccc(N3C(=O)C=CC3=O)cc2)cc1	0.055	Active	13 µM	Active					7 mm	29%
O=C(O)CCC(=O)Nc1ccc([Se][Se]c2ccc(NC(=O)CCC(=O)O)cc2)cc1	0.088	Active		Active	20 mm	Not Active	91%	19 mm		
O=C1CCC(=O)N1c1ccc([Se][Se]c2ccc(N3C(=O)CCC3=O)cc2)cc1	0.074	Not Active	14 µM	Active	14 mm		64%			
O=C(O)CCCC(=O)Nc1ccc([Se][Se]c2ccc(NC(=O)CCCC(=O)O)cc2)cc1	0.083	Active	67 µM	Active	20 mm		91%	16 mm		
O=C1CCCC(=O)N1c1ccc([Se][Se]c2ccc(N3C(=O)CCCC3=O)cc2)cc1	0.09	Not Active	35 µM	Active	21 mm		90%			
O=c1c2ccccc2[se]n1-c1ccc([Se][Se]c2ccc(-n3[se]c4ccccc4c3=O)cc2)cc1	0.06	Active	40 µM	Not Active						
CC1(C)S[C@@H]2[C@H](NC(=O)[C@H](N)c3ccccc3)C(=O)N2[C@H]1C(=O)O [AMPICILLIN]					22 mm				24 mm	
O=C1O[C@H]([C@@H](O)CO)C(O)=C1O [ASCORBIC ACID]	0.062									
Clc1ccccc1C(c1ccccc1)(c1ccccc1)n1ccnc1 [CLOTRIMAZOLE]								28 mm		
O=c1c2ccccc2[se]n1-c1ccccc1 [EBSELEN]		Active		Active						
O=c1[nH]cc(F)c(=O)[nH]1 [FLUOROURACIL]			8 µM							
